MT1-MMP act inh: blockers of MT1-MMP proenzyme processing, primary screen, HT1080 RFP-PRO-GFP cells, GFP/RFP fluorescence | Matrix metalloproteinase-14 (Homo sapiens), P50281 | GFP/RFP ratio fluorescence, overnight; percent of plate control window, DMSO zero | GFP/RFP ratio change, % at 20 µM | 0.061% of 360,000 active;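 active means GFP/RFP ratio change of at least 30% with cell ATP level not reduced by more than half and red fluorescence within 50% of control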
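Assay system: HT1080 RFP-PRO-GFP cells | Dosing: 20 µM single dose, 1% DMSO | Incubation: Cells overnight before dosing, compound overnight, 37 °C, 5% CO2 | Evaluation: GFP/RFP fluorescence ratio | Control set: DMSO-only wells and HT1080 RFP-L50D-GFP cell wells as references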
Pemphigus Ab inh: inhibitors of pemphigus antibody binding to DSG3, primary screen, biochemical, bead-based, flow cytometry, scFv-GFP; DSG3-coupled beads, scFv-anti-DSG3-GFP binding; active compounds read low; 0.48% of 310,000 active; Desmoglein-3 (Homo sapiens), P32926; binding (percent of control), % at 10 µM;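 active means binding more than 3 SD below its plate's average and above zero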;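 further: hits lower antibody fragment binding to DSG3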
STK33 inh: inhibitors of purified STK33 kinase, primary screen, biochemical, ADP-Glo luminescence, homogeneous, cell-free; AID 2661, 2010; MBP phosphorylation; inhibition, % at 10 µM; 0.073% of 320,000 active;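 active means inhibition at or above 25%, using the most active replicate where run in duplicate; inactive means inhibition below 25%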
GSK3beta inhib: human GSK3beta kinase inhibitors, primary screen, biochemical, cell-free homogeneous, HTS | Glycogen synthase kinase-3 beta (Homo sapiens), P49841 | GST-GSK3beta kinase, ADP-Glo luminescence, 60 min; active compounds read low | activity score (negative = inhibition), % at 10 µM | 0.038% of 300,000 active | AID 2097, 2009;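 active means more than half of replicate wells score below -50%, meaning over 50% inhibition versus plate controls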;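 further: 0% = median DMSO wells and -100% = median GW8510 positive control wells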
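Test system: GST-tagged human GSK3beta kinase, cell-free; evaluation: activity score scaled between in-plate DMSO and GW8510 controls; measured by: ADP-Glo luminescence; incubation: 60 min reaction, RT; benchmarks: DMSO and 20 µM GW8510; reagent: peptide substrate plus 25 µM ATP (final); medium: Tris/MgCl2 kinase buffer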
GSK3A inh: blockers of GSK3A enzyme activity – biochemical, luminescence, cell-free homogeneous, HTS, primary screen | 0.1% of 320,000 active | inhibition, % at 10 µM | Glycogen synthase kinase-3 alpha (Homo sapiens), P49840 | GSK-3 alpha kinase, ADP-Glo luminescence, 60 min;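 active means more than half of replicates show inhibition above 20%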;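 further: GST-tagged GSK-3 alpha with peptide substrate and 25 µM ATP; 0% = DMSO neutral wells and 100% = GW8510 positive control wells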
An asterisk follows results filed as active; nt = no result shown. Most compounds without a hit are left out; they make up all but 0.63% or so of the library.

SMILES	MT1-MMP act inh	Pemphigus Ab inh	STK33 inh	GSK3beta inhib	GSK3A inh
O=C(Nc1ccc2c(c1)C(=O)N(c1ccccc1)C2=O)c1cccs1	-1.7	86.6*	-1.8	-0.3	-0.7
COC(=O)[C@]12CCCCC=C1N(CCc1ccc(OC)c(OC)c1)C(=O)[C@H](CC(=O)NCCc1ccccc1OC)C2	3.0	nt	nt	nt	nt
Cc1cc(C=C2C(=O)c3ccccc3C2=O)c(C)n1-c1cccc(C(=O)O)c1	4.1	84.2	43.5*	-1.1	-0.7
OC(c1ccc(F)cc1)c1nc(-c2cc3ccccc3o2)cs1 (stereo unspecified)	-1.5	nt	nt	nt	nt
Fc1ccc(C2CCCCN2Cc2nc(CC3CC3)no2)cc1 (stereo unspecified)	1.1	81.8	2.1	2.2	0.7
O=C(CSc1ccsc1[N+](=O)[O-])Nc1cc(F)ccc1F	-12.1	54.3*	nt	-2.8	nt
CC(C)C[C@H]1CN(CCCC[C@H]2CNC(=O)C(=O)N2CCC2CCCCC2)C(=O)C(=O)N1CCc1ccccc1	6.3	nt	nt	nt	nt
COc1ccc(S(N)(=O)=O)cc1C(=O)NC1CCCc2ccccc21 (stereo unspecified)	1.5	-38.5*	0.6	nt	-2.7
COc1ccc(C(=O)c2coc3ccc(O)cc23)cc1	1.6	109.3	0.8	0.6	2.8
CN(C)C/C=C/C(=O)Nc1cccc(-c2c[nH]c3ncnc(Oc4ccc(NC(=O)CC(=O)Nc5ccc(F)cc5)cc4F)c23)c1	-6.5	111.2	62.5*	nt	1.5
O=C(Nc1nc2cc3c(cc2s1)OCCO3)c1ccncc1	-2.5	100.3	0.9	-0.8	-0.2
CCOC(=O)c1c(C)nc(C)c2c(=O)oc3ccccc3c12	3.3	95.3*	-2.3	-1.9	-3.9
CCCc1nc2ccc(Cl)cn2c1Cc1ccsc1	-5.8	nt	nt	nt	nt
CNC(=O)c1ccc(-c2ccc(OC)cc2)s1	-0.2	100.2	-0.4	1.3	-1.4
Cc1cc(O)c(C=O)c2c1C(=O)Oc1c(CO)c(O)c3c(c1O2)C(O)OC3=O (stereo unspecified)	nt	nt	56.6*	nt	6.1
Cc1cc(-c2nc3ncccc3o2)ccc1NC(=S)NC(=O)C(C)C	-5.0	53.8*	-1.1	-3.1	-0.1
CC(C)C(=O)NC(=S)/C=C1/N(C)c2ccccc2C1(C)C	-3.9	nt	-1.2	nt	nt
O=C(Nc1nccs1)c1ccc(-c2cccc([N+](=O)[O-])c2)o1	0.4	64.5*	-0.1	6.3	-0.5
O=C(CCN1C(=O)/C(=C/c2cccc(Br)c2)SC1=S)NNC(=O)c1cccnc1	4.4	83.1*	1.3	1.3	2.9
CCOC(=O)Nc1ccc(OC(=O)Oc2ccc(NC(=O)OCC)cc2)cc1	-1.1	77.8*	nt	nt	nt
O=C(Nc1ccc(F)cc1)Nc1ccc([N+](=O)[O-])cn1	-2.4	54.3*	-0.1	-2.7	0.3
CCOC(=O)c1sc2nc3c(SCCC(=O)O)cc(C(=O)c4cc(OC)ccc4O)cn3c(=O)c2c1C	-14.4	55.3*	nt	1.8	nt
O=C(CSc1ccsc1[N+](=O)[O-])NCCc1ccccc1	-3.1	nt	-1.2	1.0	6.3
O=C(CN1CCc2ccccc21)NCc1ccc2c(c1)OCO2	-2.8	105.8	-0.9	0.3	-4.4
O=C1NC(=O)/C(=C/c2cccc3ccccc23)S1	6.0	115.7	2.1	5.2	8.4
SMILES	MT1-MMP act inh	Pemphigus Ab inh	STK33 inh	GSK3beta inhib	GSK3A inh
O=C1Nc2ccccc2C(=O)N(Cc2ccccc2)C1C(=O)NC1CC1 (stereo unspecified)	0.3	nt	nt	nt	nt
Fc1ccc(-c2cnc[nH]2)cc1	-3.6	113.7	29.2*	3.1	6.5
Cc1ccc(NC(=O)COC(=O)C(NS(=O)(=O)c2ccc(Cl)cc2)C(C)O)c(Br)c1 (stereo unspecified)	6.7	53.4*	-1.8	0.5	-1.1
CCOC(=O)C1=C(C)NC2=C(C(=O)CC(C)(C)C2)C1c1ccc(O)c(OCC)c1 (stereo unspecified)	1.1	77.8	-2.7	1.4	-2.1
O=C(Nc1ccc(NC(=O)c2cccs2)cc1)c1cccs1	1.1	21.8*	-3.0	-1.9	-1.8
OC[C@H]1O[C@@H](c2nc3ccc(-c4nc(-c5ccc(Br)cc5)no4)cc3[nH]2)C[C@@H]1O	1.8	nt	nt	nt	nt
O=C(OCCCCOC(=O)c1ccccc1)c1ccccc1	-0.9	106.6	-2.6	1.8	-5.6
COc1ccc(NC(=O)c2cccc3c2C(=O)c2ccc(-c4ccc(F)cc4OCc4ccccc4)cc2S3(=O)=O)cc1	-4.1	97.5	-0.8	nt	-2.8
O=C(NCc1ccncc1)/C(=N/O)c1ccccc1	2.7	75.4*	-2.2	1.9	-1.2
Oc1cc(O)cc(/C=C/c2ccc(O)c(O)c2)c1	0.1	123.6	49.9*	nt	28.1
COC(=O)[C@]12CCCCC=C1N(CCc1ccc(OC)c(OC)c1)C(=O)[C@H](CC(=O)NCc1cccc(C(F)(F)F)c1)C2	-3.7	nt	nt	nt	nt
CCOC(=O)c1c(NC(=S)NC(C)=O)sc(C)c1C	-0.4	71.1*	0.1	-0.9	-1.7
Cc1cc(C=C2C(=O)c3ccccc3C2=O)c(C)n1-c1ccc(C(=O)O)cc1	1.1	102.0	32.1*	0.1	2.1
O=C(Cc1c(F)cccc1Cl)Nc1ccccc1-c1ccccc1	2.9	47.4*	-3.4	0.4	2.3
Cc1ccc(C(=O)NNC(=O)c2csc(N3CCOCC3)n2)o1	5.1	95.7*	nt	-0.5	1.1
COC(=O)[C@]12CCCCC=C1N(CCc1ccc(OC)c(OC)c1)C(=O)[C@H](CC(=O)NCCCCc1ccccc1)C2	-2.9	nt	nt	nt	nt
CCOc1cccc(-c2c(C(=O)N/N=C(\C)c3ccncc3)nnn2-c2nonc2N)c1	-10.5	107.4	-0.2	-20.5	68.7*
Fc1cccc(Cc2c(-c3ccco3)nc3c4ccccc4ccn23)c1	-6.4	nt	nt	nt	nt
O=c1[nH]c(/C=C/c2cccc([N+](=O)[O-])c2)c([N+](=O)[O-])c(=O)[nH]1	-2.8	95.1	-2.5	3.8	-3.5
CCc1ccc(S(=O)(=O)/N=C2\C=C(NS(=O)(=O)c3ccccc3)C(=O)c3ccccc32)cc1	4.8	49.3*	nt	-0.2	nt
O=C(CCN1C(=O)/C(=C/c2ccccc2)SC1=S)NNC(=O)c1cccnc1	1.0	nt	-1.7	2.3	-5.3
Cc1csc(C(=O)O)c1NC(=O)c1cccc([N+](=O)[O-])c1	nt	43.5*	-2.0	0.6	-46.9
